Data published in ChEMBL document CHEMBL1128739, “Structure-activity relationships in the 8-amino-6,7,8,9-tetrahydro-3H-benz[e]indole ring system. 2. Effects of 8-amino nitrogen substitution on serotonin receptor binding and pharmacology” (J Med Chem, 1995).

How the values were obtained:
[1] = biological target: 5-hydroxytryptamine receptor 1B (Homo sapiens, UniProt P28222); test: In vitro binding affinity against cloned mammalian 5-hydroxytryptamine 1D receptor beta expressed in CHO cells, by using [3H]5-HT as radioligand; assay type: cell-based
Procedure, shortened: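 Membranes from CHO cells stably expressing the cloned receptor, made by mechanical disruption in ice-cold Tris/EDTA/EGTA pH 7.4 and differential centrifugation. [3H]serotonin at 1.7 nM in 50 mM Tris, 5 mM MgCl2, 0.1% ascorbic acid, pH 7.4. 11 drug concentrations in duplicate, 1 h at room temperature protected from light, then filtration. Excess serotonin defines nonspecific binding. One-site IC50 fit, Ki by Cheng-Prusoff.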

[2] = biological target: D(3) dopamine receptor (Rattus norvegicus) (UniProt P19020); test: The compound was tested in vitro for binding affinity against cloned mammalian Dopamine receptor D3 expressed in CHO cells by, using [3H]-spiperone as radioligand; assay type: cell-based; conditions: concentration not given here
Procedure, shortened: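 Cloned D3 receptor came from CHO cell membranes (20-60 μg protein). These were incubated 1 h at room temperature with [3H]spiperone (123 Ci/mmol, 0.5 nM) in 20 mM HEPES, 10 mM MgCl2, 150 mM NaCl, 1 mM EDTA, pH 7.4. Excess haloperidol defined nonspecific binding. There were 11 concentrations in duplicate. After filtration and scintillation counting, IC50 came from a one-site competition fit and Ki from Cheng-Prusoff.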

Sequence of 5-hydroxytryptamine receptor 1B (P28222 whole entry): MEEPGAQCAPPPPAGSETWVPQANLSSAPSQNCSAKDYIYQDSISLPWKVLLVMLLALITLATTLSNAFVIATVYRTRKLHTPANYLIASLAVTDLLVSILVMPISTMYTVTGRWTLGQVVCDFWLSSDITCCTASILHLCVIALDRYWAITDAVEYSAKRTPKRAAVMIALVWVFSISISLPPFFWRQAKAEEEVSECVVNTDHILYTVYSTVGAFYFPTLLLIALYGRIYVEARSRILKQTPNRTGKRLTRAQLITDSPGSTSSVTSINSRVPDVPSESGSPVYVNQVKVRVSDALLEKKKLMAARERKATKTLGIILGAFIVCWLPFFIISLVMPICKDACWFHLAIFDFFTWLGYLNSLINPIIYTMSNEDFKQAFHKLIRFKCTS
Sequence of D(3) dopamine receptor (Rattus norvegicus) (P19020 whole entry): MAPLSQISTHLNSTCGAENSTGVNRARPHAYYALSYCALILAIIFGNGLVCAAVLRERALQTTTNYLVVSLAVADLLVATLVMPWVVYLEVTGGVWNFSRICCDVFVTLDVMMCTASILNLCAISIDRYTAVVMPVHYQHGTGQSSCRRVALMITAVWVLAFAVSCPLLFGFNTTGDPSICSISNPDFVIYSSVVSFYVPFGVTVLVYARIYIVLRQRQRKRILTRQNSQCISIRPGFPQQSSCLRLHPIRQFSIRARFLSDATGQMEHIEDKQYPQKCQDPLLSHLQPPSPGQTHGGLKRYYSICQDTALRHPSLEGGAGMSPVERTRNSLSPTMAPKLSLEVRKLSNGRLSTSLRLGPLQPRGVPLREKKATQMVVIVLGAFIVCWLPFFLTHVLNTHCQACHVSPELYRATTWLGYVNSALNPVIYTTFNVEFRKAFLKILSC

## CN(C)[C@H]1CCc2ccc3[nH]ccc3c2C1
[1]
  Ki: 1690 nM
[2]
  inhibition: < 45%
